Laboratory results: ChEMBL document CHEMBL1641579, “Synthesis and biological evaluation of 7-substituted-1-(3-bromophenylamino)isoquinoline-4-carbonitriles as inhibitors of myosin light chain kinase and epidermal growth factor receptor” (Bioorg Med Chem, 2011)

How the values were obtained:
NCI-H1755 = assay: Growth inhibition of human NCI-H1755 cells assessed as ATP level after 96 hrs by CellTiter-Glo assay; assay type: functional; conditions: NCI-H1755, 96 h
Method in brief: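 NSCLC lines maintained as in earlier work and authenticated by mutational analysis and SNP arrays. Cells were plated in 384-well format and allowed 24 h before compound addition as 10 threefold serial dilutions (DMSO stocks). After 96 h, viability was read as cellular ATP by CellTiter-Glo. GI50 was fitted with an R package.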

[1] = Growth inhibition of human NCI-H1915 cells assessed as ATP level after 96 hrs by CellTiter-Glo assay; assay type: functional; conditions: NCI-H1915, 96 h
Method in brief: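 Human NSCLC cells, maintained as described previously and authenticated by mutational analysis and SNP arrays, were plated and incubated 24 h. Compounds were dissolved in DMSO and added as 10 threefold serial dilutions. Viability was read after 96 h as cellular ATP content by luminescence, and half-maximal inhibitory concentrations were fitted to give GI50.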

- GI50 (NCI-H1755): 9.89 µM
SMILES: CN(C)C/C=C/C(=O)Nc1ccc2c(C#N)cnc(Nc3cccc(Br)c3)c2c1
- GI50 [1]: 18.2 µM
